From ChEMBL document CHEMBL4732114, “Design and structural optimization of novel 2H-benzo[h]chromene derivatives that target AcrB and reverse bacterial multidrug resistance” (Eur J Med Chem, 2021) come the findings set out here.

The target of data set [1] is T1, Multidrug efflux pump subunit AcrB (Escherichia coli (strain K12)) (UniProt P31224).
T1 sequence (whole entry): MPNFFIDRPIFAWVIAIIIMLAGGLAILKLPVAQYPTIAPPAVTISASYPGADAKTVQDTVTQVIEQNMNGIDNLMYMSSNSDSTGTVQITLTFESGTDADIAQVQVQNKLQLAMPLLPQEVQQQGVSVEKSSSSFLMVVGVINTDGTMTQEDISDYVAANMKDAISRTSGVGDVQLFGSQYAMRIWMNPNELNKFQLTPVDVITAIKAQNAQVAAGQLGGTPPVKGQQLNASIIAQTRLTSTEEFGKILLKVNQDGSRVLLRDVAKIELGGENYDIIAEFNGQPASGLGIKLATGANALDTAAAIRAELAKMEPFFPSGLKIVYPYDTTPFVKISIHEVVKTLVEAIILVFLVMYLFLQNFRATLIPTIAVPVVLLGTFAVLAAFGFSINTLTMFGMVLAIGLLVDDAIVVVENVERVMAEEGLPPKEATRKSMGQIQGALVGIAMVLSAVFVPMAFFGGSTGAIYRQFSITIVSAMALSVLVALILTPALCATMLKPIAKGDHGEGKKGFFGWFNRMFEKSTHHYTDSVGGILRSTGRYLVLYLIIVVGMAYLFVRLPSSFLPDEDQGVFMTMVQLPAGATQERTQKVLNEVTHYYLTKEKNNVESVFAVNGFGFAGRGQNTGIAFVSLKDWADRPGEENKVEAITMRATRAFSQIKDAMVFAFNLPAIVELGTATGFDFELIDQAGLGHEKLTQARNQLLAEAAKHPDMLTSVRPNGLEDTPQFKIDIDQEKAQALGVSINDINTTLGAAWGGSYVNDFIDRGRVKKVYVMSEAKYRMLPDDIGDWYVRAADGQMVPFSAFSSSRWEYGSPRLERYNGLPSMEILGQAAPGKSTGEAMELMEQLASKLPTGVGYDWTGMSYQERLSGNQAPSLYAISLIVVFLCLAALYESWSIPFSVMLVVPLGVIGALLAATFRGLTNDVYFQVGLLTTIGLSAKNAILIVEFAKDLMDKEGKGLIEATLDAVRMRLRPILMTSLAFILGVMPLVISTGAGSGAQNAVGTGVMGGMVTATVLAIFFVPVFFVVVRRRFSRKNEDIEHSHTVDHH
To be noted: Escherichia coli BW25113; dose 32.0 µg/ml.

The target in data set [2] is T1, Multidrug efflux pump subunit AcrB (Escherichia coli (strain K12)). Briefly: Inhibition of AcrB in multidrug-resistant Escherichia coli BW25113 assessed as potentiation of tetraphenylphosphonium-induced antibacterial activity by measuring tetraphenylphosphonium MIC at 64 ug/ml by checkerboard titration method (reference value: 1024 ug/ml). Particulars: dose 64.0 µg/ml.

Data set [3] has the same target. Briefly: Inhibition of AcrB in multidrug-resistant Escherichia coli BW25113 assessed as potentiation of erythromycin-induced antibacterial activity by measuring erythromycin MIC at 8 ug/ml by checkerboard titration method (reference value: 64 ug/ml). To be noted: dose 8.0 µg/ml.
The target is the same in data set [4]. Kind of data set: Inhibition of AcrB in multidrug-resistant Escherichia coli BW25113 assessed as potentiation of erythromycin-induced antibacterial activity by measuring erythromycin MIC at 16 ug/ml by checkerboard titration method (reference value: 64 ug/ml). To be noted: dose 16.0 µg/ml.
Data set [5] has the same target. Briefly: Inhibition of AcrB in multidrug-resistant Escherichia coli BW25113 assessed as potentiation of tetraphenylphosphonium-induced antibacterial activity by measuring tetraphenylphosphonium MIC at 128 ug/ml by checkerboard titration method (reference value: 1024 ug/ml). Particulars: dose 128.0 µg/ml.
For data set [6] the target is unchanged. Particulars: Escherichia coli BW25113; dose 128.0 µg/ml.
Data set [7] has the same target. Briefly: Inhibition of AcrB in multidrug-resistant Escherichia coli BW25113 assessed as potentiation of chloramphenicol-induced antibacterial activity by measuring chloramphenicol MIC at 8 ug/ml by checkerboard titration method (reference value: 8 ug/ml). To be noted: dose 8.0 µg/ml.
Data set [8] shares this target. Kind of data set: Inhibition of AcrB in Escherichia coli BW25113 assessed as reduction in glucose-induced nile red efflux at 100 uM preincubated for 15 mins followed by nile red addition and incubated for 3 hrs in shaker in presence of CCCP by fluorimetric analysis. To be noted: time 3.25 hrs. An outline of the steps: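 Wild-type and AcrB-deleted cells were preloaded with Nile Red, with or without compound. Fluorescence was recorded, and efflux was triggered at 100 s with 0.2% glucose. Traces were compared with the deletion-strain level. Triplicate experiments used different cell batches.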

The test system of data set [9] is Cell membrane. Briefly: Induction of outer membrane permeabilization in wild type Escherichia coli BW25113 assessed as increase in nitrocefin hydrolysis at 128 ug/ml in presence of CCCP by spectroscopic analysis. Particulars: dose 128 µg/ml. An outline of the steps: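 Intact E. coli were treated with 10 μM CCCP to block nitrocefin efflux, then given compound, nothing, or polymyxin B as permeabilizer control. Nitrocefin was added, and hydrolysis by periplasmic β-lactamase was followed as the rise in absorbance at 490 nm. Duplicate experiments were run on different days.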

The target of data set [10] is T1, Multidrug efflux pump subunit AcrB (Escherichia coli (strain K12)). Kind of data set: Inhibition of AcrB in multidrug-resistant Escherichia coli BW25113 assessed as potentiation of tetraphenylphosphonium-induced antibacterial activity by measuring tetraphenylphosphonium MIC at 8 ug/ml by checkerboard titration method (reference value: 1024 ug/ml). Particulars: dose 8.0 µg/ml.

For data set [11] the target is unchanged. Kind of data set: Inhibition of AcrB in multidrug-resistant Escherichia coli BW25113 assessed as potentiation of chloramphenicol-induced antibacterial activity by measuring chloramphenicol MIC at 128 ug/ml by checkerboard titration method (reference value: 8 ug/ml). Particulars: dose 128.0 µg/ml.
Data set [12] has the same target. Kind of data set: Inhibition of AcrB in multidrug-resistant Escherichia coli BW25113 assessed as potentiation of levofloxacin-induced antibacterial activity by measuring levofloxacin MIC at 16 ug/ml by checkerboard titration method (reference value: 0.06 ug/ml). Particulars: dose 16.0 µg/ml.
The target is the same in data set [13]. Kind of data set: Inhibition of AcrB in multidrug-resistant Escherichia coli BW25113 assessed as potentiation of chloramphenicol-induced antibacterial activity by measuring chloramphenicol MIC at 32 ug/ml by checkerboard titration method (reference value: 8 ug/ml). Particulars: dose 32.0 µg/ml.
For data set [14] the target is unchanged. Briefly: Inhibition of AcrB in multidrug-resistant Escherichia coli BW25113 assessed as potentiation of chloramphenicol-induced antibacterial activity by measuring chloramphenicol MIC at 16 ug/ml by checkerboard titration method (reference value: 8 ug/ml). Particulars: dose 16.0 µg/ml.
The target is the same in data set [15]. Particulars: Escherichia coli BW25113; dose 8.0 µg/ml.
For data set [16] the target is unchanged. Briefly: Inhibition of AcrB in multidrug-resistant Escherichia coli BW25113 assessed as potentiation of tetraphenylphosphonium-induced antibacterial activity by measuring tetraphenylphosphonium MIC at 16 ug/ml by checkerboard titration method (reference value: 1024 ug/ml). Particulars: dose 16.0 µg/ml.

Molecules are shown by their SMILES. Converted amounts (≈) assume the structure as drawn. The source made the active and inactive calls. The calls are words filed in the database; no cut-off is given here.

For `CC1(C)CCc2c(C(=O)N3CCOCC3)cc3c(OCc4ccccc4)cccc3c2O1`, the MIC came out at 16 µg/mL (≈ 37.1 µM) in data set [1]; 512 µg/mL in data set [2]; 64 µg/mL in data set [3]; 64 µg/mL in data set [4]; 64 µg/mL in data set [5]; 16 µg/mL (≈ 37.1 µM) in [6]. For the same compound, the MIC turned out to be 8 µg/mL in data set [7]; 512 µg/mL in data set [10]; 4 µg/mL in [11]; 0.03 µg/mL in data set [12]; 4 µg/mL in data set [13]; 4 µg/mL in [14]. Besides, the MIC in data set [15] is 16 µg/mL (≈ 37.1 µM); in [16], 512 µg/mL. Further, the inhibition result in data set [8] is “Active”. Also, the Activity entry in data set [9] is listed as “Not Active”.
With `CC1CN(C(=O)c2cc3c(OCc4ccc(Br)cc4)cccc3c3c2CCC(C)(C)O3)CC(C)O1` (configuration not stated), the MIC in data set [1] worked out at 16 µg/mL (≈ 29.7 µM); in data set [2], 1020 µg/mL; in data set [3], 64 µg/mL; in data set [4], 64 µg/mL; in data set [5] it was 512 µg/mL; in [6], 16 µg/mL (≈ 29.7 µM). Also, the MIC in data set [7] stood at 8 µg/mL; in [10] it was 1020 µg/mL; in [11], 8 µg/mL; in data set [12], 0.06 µg/mL; in data set [13] it was 8 µg/mL; in data set [14] it was 8 µg/mL. Also, the MIC in data set [15] came out at 16 µg/mL (≈ 29.7 µM); in data set [16], 1020 µg/mL. Besides, the inhibition result in data set [8] is “Active”. In addition, the Activity result in [9] is reported as “Not Active”.
Turning to `CC1(C)CCc2c(C(=O)O)cc3c(OCc4ccccc4)cccc3c2O1`, the MIC turned out to be 16 µg/mL (≈ 44.1 µM) in [1]; 256 µg/mL in data set [2]; 64 µg/mL in [3]; 64 µg/mL in [4]; 64 µg/mL in data set [5]; 16 µg/mL (≈ 44.1 µM) in data set [6]. The MIC in data set [7] came to 8 µg/mL; in [10], 1020 µg/mL; in data set [11], 1 µg/mL; in data set [12], 0.06 µg/mL; in [13], 8 µg/mL; in data set [14], 8 µg/mL. For the same compound, the MIC came out at 16 µg/mL (≈ 44.1 µM) in data set [15] and 1020 µg/mL in data set [16]. Further, in data set [8], the inhibition result was “Active”. Moreover, in data set [9], the Activity result was “Not Active”.
Take `CC1(C)CCc2c(-c3nnco3)cc3c(OCc4ccccc4)cccc3c2O1`: the MIC in data set [1] was 16 µg/mL (≈ 41.4 µM); in data set [2], 512 µg/mL; in [3], 64 µg/mL; in data set [4], 64 µg/mL; in data set [5] it was 128 µg/mL; in data set [6], 16 µg/mL (≈ 41.4 µM). The MIC in data set [7] came out at 8 µg/mL; in data set [10], 512 µg/mL; in data set [11], 2 µg/mL; in data set [12], 0.06 µg/mL; in data set [13], 4 µg/mL; in data set [14] it was 8 µg/mL. Besides, the values for the MIC in data set [15] and in [16] were 16 µg/mL (≈ 41.4 µM) and 512 µg/mL, respectively. The inhibition result in [8] was “Active”. Further, in data set [9], the Activity result is “Not Active”.
On to `CC1(C)CCc2c(Cn3cnnn3)cc3c(OCc4ccc(OC(F)(F)F)cc4)cccc3c2O1`, for which the MIC was found to be 16 µg/mL (≈ 33 µM) in [1]; 1020 µg/mL in data set [2]; 64 µg/mL in data set [3]; 64 µg/mL in [4]; 1020 µg/mL in data set [5]; 16 µg/mL (≈ 33 µM) in data set [6]. In addition, the MIC in data set [7] is 8 µg/mL; in data set [10] it was 1020 µg/mL; in data set [11], 4 µg/mL; in data set [12], 0.06 µg/mL; in data set [13] it was 8 µg/mL; in data set [14] it was 8 µg/mL. In addition, the MIC in data set [15] worked out at 16 µg/mL (≈ 33 µM); in data set [16] it was 1020 µg/mL. Besides, in data set [8], the inhibition result is “Active”. In addition, the Activity result in data set [9] is on record as “Not Active”.
Take `CC(C)NCCOc1ccc2c(c1)OC(C)(C)CC2=O`: the MIC in [1] worked out at 16 µg/mL (≈ 57.7 µM); in [2], 1020 µg/mL; in data set [3], 64 µg/mL; in data set [4], 64 µg/mL; in data set [5], 1020 µg/mL; in data set [6], 16 µg/mL (≈ 57.7 µM). In addition, the MIC in [7] came to 8 µg/mL; in data set [10] it was 1020 µg/mL; in [11], 8 µg/mL; in data set [12], 0.03 µg/mL; in [13], 8 µg/mL; in data set [14], 8 µg/mL. For the same compound, the MIC in data set [15] stood at 16 µg/mL (≈ 57.7 µM); in data set [16], 1020 µg/mL. Further, the inhibition entry in data set [8] is “Active”. In data set [9], the Activity entry is reported as “Not Active”.
Consider `C=CC(=O)Nc1ccc(COc2cccc3c4c(c(C(=O)N5CCOCC5)cc23)CCC(C)(C)O4)cc1`, for which the MIC amounted to 16 µg/mL (≈ 32 µM) in data set [1]; 128 µg/mL in [2]; 16 µg/mL in [3]; 16 µg/mL in [4]; 64 µg/mL in [5]; 16 µg/mL (≈ 32 µM) in [6]. The MIC in [7] turned out to be 4 µg/mL; in data set [10] it was 512 µg/mL; in data set [11] it was 2 µg/mL; in [12] it was 0.06 µg/mL; in [13], 4 µg/mL; in [14] it was 4 µg/mL. Also, the MIC in data set [15] is 16 µg/mL (≈ 32 µM); in data set [16], 512 µg/mL. Also, the inhibition entry in data set [8] was “Active”. Further, in data set [9], the Activity entry is recorded as “Not Active”.
